Assay [1] relates to Rattus norvegicus. Briefly: Minimum dose of iv injection that shows vagus reflex and a heart rate decrease of 50 beats/min in non-vagotomized rats. Type of assay: functional. The essentials: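 Non-vagotomized rats given increasing iv doses. The value is the lowest dose (mg/kg) that elicits a vagus reflex with a heart-rate fall of 50 beats/min. Compounds were scored ineffective if no such response occurred below 3 mg/kg. n = 8.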

The subject of assay [2] is Rattus norvegicus. Briefly: Change in blood pressure was tested by inducing ia injection at a dose 0.01 mg/kg in rat. Type of assay: functional. As to conditions: route intra-arterial. In a few lines: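 Urethane-anaesthetised normotensive Wistar rats; single intra-arterial bolus via the superficial epigastric artery. Read-out is the depressor change in systemic blood pressure in mmHg. Data are means ± SE, n = 8, analysed by ANOVA.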

In assay [1], `COc1cc(CNC(=O)CCCC/C=C/C(C)C)ccc1O` [CAPSAICIN] returned a Dose of 1 µg/kg. In assay [2], the BP is -49.5 mmHg.
As for `CCCCCCCCC(=O)NCc1ccc(O)c(OC)c1` [NONIVAMIDE], the Dose in assay [1] came out at 5 µg/kg. In addition, in assay [2], the BP is given as -28.3 mmHg.

(Values after ChEMBL document CHEMBL1127688, “Guaiacoxypropanolamine derivatives of capsaicin: a new family of beta-adrenoceptor blockers with intrinsic cardiotonic properties” (J Med Chem, 1994).)
